Measurements: ChEMBL document CHEMBL4613263, “Optimization of Tetrahydroindazoles as Inhibitors of Human Dihydroorotate Dehydrogenase and Evaluation of Their Activity and In Vitro Metabolic Stability” (J Med Chem, 2020)
In brackets after ≈: the same amount, converted by molar mass. Values belong to the compound of their own block, whether it stands above or below them. Activity calls are given as the source filed them. No cut-off for these calls is given here.

How the values were obtained:
[1] = Kinetic aqueous solubility of compound in Prima HT solution at pH 7.4 incubated for 4 hrs by UV-spectrophotometry; format: physicochemical; conditions: read-out: Kinetic_solubility
Method in brief: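 20 mM DMSO stocks diluted 100× into Prima HT buffer at pH 7.4 and shaken 4 h at rt. Samples filtered through 0.22 µm, mixed 1:1 with isopropanol and scanned by UV from 190–400 nm against stock reference standards.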

[2] = Antiproliferative activity against human ARN8 cells assessed as reduction in cell viability incubated for 72 hrs by SRB assay; format: functional, cell-based
[3] = Metabolic stability in CD-1 mouse liver microsomes assessed as half life at 1 uM incubated for 60 mins by LC-MS/MS analysis; format: ADME, Microsome; conditions: for half-life at 1 µM: CD-1, mouse, liver microsomes
Method in brief: (§1)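 Compound at 1 µM with 1.0 mg/mL human or mouse liver microsomes in 50 mM potassium phosphate pH 7.4, preincubated 5 min at 37 °C. Started with 1 mM NADPH (or blank buffer). Quenched with cold acetonitrile containing glipizide at 0, 5, 15, 30, 60 min. Parent loss tracked by LC-MS/MS in MRM mode; t½ = 0.693/k from slope of peak-area ratio versus time.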

[4] = Metabolic stability in human liver microsomes assessed as half life at 1 uM incubated for 60 mins by LC-MS/MS analysis; format: ADME, Microsome; conditions: for half-life at 1 µM: liver microsomes; method in brief: as §1
[5] = Cytotoxicity against human HNDF cells assessed as reduction in cell viability incubated with compound at higher concentration for 72 hrs in presence of 100 uM […], uridine by SRB assay; format: cell-based
Method in brief: (§2)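 Normal dermal fibroblasts seeded at 15×10^2 per well and left 24 h, then treated 72 h in medium with 0.1% DMSO final plus 100 µM uridine. Fixed with TCA, stained with 0.4% SRB, dye dissolved in Tris and read at 490 nm. Growth/viability given as % of DMSO control; mean ± SD of three technical replicates.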

Homo sapiens [6] = species: Homo sapiens; assay: Antiproliferative activity against human ARN8 cells assessed as reduction in cell viability incubated with compound at higher concentration for 72 hrs in presence of 100 uM […], uridine by SRB assay; format: functional, cell-based
[7] = Cytotoxicity against human HNDF cells assessed as reduction in cell viability incubated for 72 hrs by SRB assay; format: cell-based
Method in brief: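 Human normal dermal fibroblasts seeded at 15×10^2 per well and left 24 h, then exposed to compound for 72 h with 0.1% DMSO final. Cells fixed with TCA at 4 °C for 1 h, stained with SRB, solubilized in 10 mM Tris and read at 490 nm. Values normalized to DMSO control. Tabulated means come only from experiments where IC50 fell below 10 000 nM.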

[8] = Drug metabolism in CD-1 mouse liver microsomes assessed as hydroxylation-mediated M1 metabolite with m/z as 397.1 formation by measuring retention time at 10 uM incubated for 60 mins by LC-MS/MS analysis; format: ADME, Microsome; conditions: 1 h
Method in brief: (§3)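 10 µM compound in 100 mM phosphate pH 7.4 with pooled female CD-1 mouse liver microsomes and NADPH, at 37 °C for 0, 10, 20, 40 and 60 min. Stopped with equal-volume cold acetonitrile, then centrifuged, dried and reconstituted. Metabolites and parent resolved on C18 UHPLC with ion-trap MS. Each peak reported as % of total (metabolite + parent) area.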

[9] = biological target: T1, Dihydroorotate dehydrogenase (quinone), mitochondrial (Homo sapiens, UniProt Q02127); assay: Inhibition of DHODH in human ARN8 cells assessed as activation of p53-dependent transcription at 0.05 to 10 uM incubated for 16 hrs by CPRG assay; format: cell-based
T1 sequence (Q02127 whole entry): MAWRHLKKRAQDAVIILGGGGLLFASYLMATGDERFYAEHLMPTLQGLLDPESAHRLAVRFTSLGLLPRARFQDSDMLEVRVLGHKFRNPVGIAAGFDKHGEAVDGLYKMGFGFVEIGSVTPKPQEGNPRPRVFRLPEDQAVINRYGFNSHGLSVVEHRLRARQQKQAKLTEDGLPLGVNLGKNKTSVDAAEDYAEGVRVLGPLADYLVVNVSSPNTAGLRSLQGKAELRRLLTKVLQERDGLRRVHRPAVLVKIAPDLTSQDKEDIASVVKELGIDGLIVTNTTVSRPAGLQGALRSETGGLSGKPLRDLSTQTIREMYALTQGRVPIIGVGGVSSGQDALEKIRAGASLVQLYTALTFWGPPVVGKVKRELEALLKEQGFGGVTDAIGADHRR
Method in brief: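 ARN8 cells carrying the RGCΔFos-LacZ p53 reporter seeded at 2×10^4 per well and left 24 h, then treated 16 h (0.1% DMSO final, ±100 µM uridine). Cells washed, lysed and frozen at −20 °C for at least 2 h. β-galactosidase measured with CPRG substrate at pH 7.5, read at 590 nm after 24 h. Result is fold change vs DMSO; mean ± SD of three technical replicates.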

[10] = Drug metabolism in CD-1 mouse liver microsomes assessed as hydroxylation-mediated M2 metabolite with m/z as 397.1 formation by measuring retention time at 10 uM incubated for 60 mins by LC-MS/MS analysis; format: ADME, Microsome; conditions: 1 h; method in brief: as §3
[11] = Drug metabolism in CD-1 mouse liver microsomes assessed as disappearance of parent compound by measuring parent compound retention time at 10 uM incubated for 60 mins by LC-MS/MS analysis; format: ADME, Microsome; conditions: 1 h; method in brief: as §3
[12] = biological target: DNA topoisomerase 2-alpha (Homo sapiens) (UniProt P11388); conditions: 20 uM
DNA topoisomerase 2-alpha (Homo sapiens), sequence (P11388 whole entry): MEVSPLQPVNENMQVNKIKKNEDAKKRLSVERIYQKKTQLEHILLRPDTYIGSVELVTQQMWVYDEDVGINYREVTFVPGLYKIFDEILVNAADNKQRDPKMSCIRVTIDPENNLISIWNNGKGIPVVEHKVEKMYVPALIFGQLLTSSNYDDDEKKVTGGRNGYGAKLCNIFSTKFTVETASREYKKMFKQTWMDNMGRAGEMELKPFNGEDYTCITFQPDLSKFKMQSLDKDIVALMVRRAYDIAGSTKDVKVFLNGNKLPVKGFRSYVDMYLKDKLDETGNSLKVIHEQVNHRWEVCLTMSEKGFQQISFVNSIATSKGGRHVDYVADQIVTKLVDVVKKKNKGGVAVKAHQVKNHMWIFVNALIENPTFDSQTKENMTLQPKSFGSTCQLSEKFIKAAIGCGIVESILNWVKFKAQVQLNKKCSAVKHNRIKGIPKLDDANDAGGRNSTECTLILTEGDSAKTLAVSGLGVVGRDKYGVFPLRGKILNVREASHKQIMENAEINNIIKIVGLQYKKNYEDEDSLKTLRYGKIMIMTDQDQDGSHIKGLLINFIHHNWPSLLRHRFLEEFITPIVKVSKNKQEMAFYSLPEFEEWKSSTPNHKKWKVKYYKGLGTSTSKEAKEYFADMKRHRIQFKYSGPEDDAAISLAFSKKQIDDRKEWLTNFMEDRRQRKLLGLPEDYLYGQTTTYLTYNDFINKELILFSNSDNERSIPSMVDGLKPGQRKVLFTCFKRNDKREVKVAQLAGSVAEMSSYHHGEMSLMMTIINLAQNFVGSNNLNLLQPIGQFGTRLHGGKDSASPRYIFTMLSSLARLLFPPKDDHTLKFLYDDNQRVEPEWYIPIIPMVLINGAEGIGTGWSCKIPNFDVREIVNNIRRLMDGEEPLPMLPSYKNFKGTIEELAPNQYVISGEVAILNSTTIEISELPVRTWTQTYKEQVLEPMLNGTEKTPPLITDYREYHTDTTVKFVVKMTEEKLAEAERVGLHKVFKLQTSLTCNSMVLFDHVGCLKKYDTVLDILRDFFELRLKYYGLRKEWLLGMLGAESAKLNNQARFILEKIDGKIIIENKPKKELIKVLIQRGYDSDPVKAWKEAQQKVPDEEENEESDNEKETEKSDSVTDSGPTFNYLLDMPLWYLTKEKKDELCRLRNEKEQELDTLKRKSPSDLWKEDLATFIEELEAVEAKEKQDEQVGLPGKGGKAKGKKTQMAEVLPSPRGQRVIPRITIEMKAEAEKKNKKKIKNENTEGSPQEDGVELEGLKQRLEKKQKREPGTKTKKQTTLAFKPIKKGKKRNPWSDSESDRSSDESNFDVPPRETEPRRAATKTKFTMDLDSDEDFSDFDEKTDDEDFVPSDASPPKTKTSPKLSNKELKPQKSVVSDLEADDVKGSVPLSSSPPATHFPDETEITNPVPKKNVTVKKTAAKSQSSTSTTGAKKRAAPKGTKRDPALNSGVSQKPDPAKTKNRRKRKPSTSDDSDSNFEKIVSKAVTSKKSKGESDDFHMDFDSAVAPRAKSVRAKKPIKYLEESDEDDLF

[13] = biological target: DNA topoisomerase 2-alpha (Homo sapiens) (UniProt P11388); conditions: 20 uM; remark: listed apart in the source
[14] = biological target: DNA topoisomerase 2-alpha (Homo sapiens) (UniProt P11388); conditions: 20 uM; remark: listed apart in the source
[15] = biological target: DNA topoisomerase 2-alpha (Homo sapiens) (UniProt P11388); conditions: 20 uM; remark: listed apart in the source
[16] = biological target: DNA topoisomerase 2-alpha (Homo sapiens) (UniProt P11388); conditions: 20 uM; remark: listed apart in the source
[17] = biological target: DNA topoisomerase 2-alpha (Homo sapiens) (UniProt P11388); conditions: 20 uM; remark: listed apart in the source
[18] = biological target: T1, Dihydroorotate dehydrogenase (quinone), mitochondrial; assay: Inhibition of DHOH in human ARN8 cells assessed as gammaH2AX level at 20 uM incubated for 1 hr in presence of pan-caspase inhibitor, Z-VAD-FMK by Western blot analysis; format: cell-based
Method in brief: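 ARN8 cells treated 24 h at 20 nM, with 20 µM Z-VAD-FMK or vehicle added 4.5 h before harvest. Etoposide arm was 20 µM for 1 h alongside Z-VAD-FMK. Lysates normalized for protein and analysed by western blot for p53, p-Ser15 p53, γ-H2AX, H2AX and cleaved PARP (85 kDa) against stain-free total-protein loading.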

Homo sapiens [19] = species: Homo sapiens; assay: Antiproliferative activity against human ARN8 cells assessed as reduction in cell viability at 0.005 to 10 uM incubated for 72 hrs in presence of 100 uM […], uridine by SRB assay; format: functional, cell-based
[20] = Cytotoxicity against human HNDF cells assessed as reduction in cell viability incubated for 72 hrs in presence of 100 uM […], uridine by SRB assay; format: cell-based; method in brief: as §2
[21] = biological target: T1, Dihydroorotate dehydrogenase (quinone), mitochondrial; assay: Inhibition of recombinant human DHODH using dihydroorotic acid as substrate measured for 68 mins by DCIP based colorimetric assay
[22] = biological target: T1, Dihydroorotate dehydrogenase (quinone), mitochondrial; assay: Inhibition of recombinant human N-terminal His-tagged DHODH (31 to 395 residues) expressed in Escherichia coli expression system using dihydroorotic acid as substrate by DCIP assay
[23] = Homo sapiens, ARN8, 72 h, read-out: IC50
[24] = Homo sapiens, 72 h, read-out: IC50

solubility kinetic at 4 h [1]: 10 µM (≈ 3.76 µg/mL)
half-life at 1 µM [3]: 6 min
half-life at 1 µM [4]: 23 min
Compound: Cc1ccccc1-n1ncc2c1CCC[C@H]2NC(=O)c1noc2c1CCCC2
IC50 [2, 23]: 14 nM
Activity [5]: Non-Toxic
inhibition (Homo sapiens [6]): Active
IC50 [7, 24]: > 10000 nM

solubility kinetic at 4 h [1]: 15 µM (≈ 5.71 µg/mL)
Retention_time [8]: 4.1 min
inhibition [9]: Active
half-life at 1 µM [3]: 8 min
half-life at 1 µM [4]: 85 min
Retention_time [10]: 4.3 min
Retention_time [11]: 5.3 min
Compound: O=C(N[C@@H]1CCCc2c1cnn2-c1ccccc1F)c1onc2c1CCCC2
IC50 [2, 23]: 160 nM
IC50 [7, 24]: > 10000 nM

Compound: O=C(N[C@H]1CCCc2c1cnn2-c1ccccc1F)c1noc2c1CCCC2
IC50 [2]: Not Active
IC50 [7]: Not Active

Compound: O=C(N[C@@H]1CCCc2c1cnn2-c1ccccc1F)c1ncc2ccccn12
IC50 [2, 23]: 38 nM
IC50 [7, 24]: 9400 nM

solubility kinetic at 4 h [1]: 110 µM (≈ 41.3 µg/mL)
Stability ([3]; mouse, microsomes, 1 h, 1 µM): Stable
half-life at 1 µM [4]: > 60 min
Compound: Cc1c(-c2ccc(-c3ccccc3F)cc2)nc2ccc(F)cc2c1C(=O)O [BREQUINAR]
IC50 [2, 23]: 400 nM
IC50 [7, 24]: > 10000 nM

inhibition [12]: Active
inhibition [13]: Active
inhibition [14]: Active
inhibition [15]: Active
inhibition [16]: Active
inhibition [17]: Active
inhibition [18]: Active
Compound: COc1cc([C@@H]2c3cc4c(cc3[C@@H](O[C@@H]3O[C@@H]5CO[C@@H](C)O[C@H]5[C@H](O)[C@H]3O)[C@H]3COC(=O)[C@H]23)OCO4)cc(OC)c1O

Compound: O=C(N[C@@H]1CCCc2c1cnn2-c1ccccc1F)c1noc2c1CCCC2
IC50 [2, 23]: 80 nM
Activity (Homo sapiens [19]): inactive
IC50 [7, 24]: 10000 nM

Compound: O=C(NC1CCCc2c1cnn2-c1ccccc1F)c1onc2c1CCCC2 (racemic)
IC50 [2, 23]: 220 nM
IC50 [7, 24]: 8900 nM

Compound: Cc1ccccc1-n1ncc2c1CCCC2NC(=O)c1noc2c1CCCC2 (racemic)
IC50 [2, 23]: 15 nM
Activity [20]: Toxic
Activity [5]: Non-Toxic
Activity (Homo sapiens [19]): inactive
inhibition (Homo sapiens [6]): Active
IC50 [7, 24]: 8600 nM

Compound: O=C(N[C@@H]1CCCc2c1cnn2-c1ccccc1F)c1ncccn1
IC50 [2]: Not Active
IC50 [7]: Not Active

Compound: O=C(NC1CCCc2c1cnn2-c1ccccc1F)c1ccccc1 (racemic)
IC50 [2]: Not Active
IC50 [7]: Not Active

IC50 [21]: > 10000 nM
Compound: COC(=O)c1ccc(C(=O)NC2CCCc3c2cnn3-c2ccccc2F)nc1 (racemic)

Compound: Cc1ccccc1-n1ncc2c1CCC[C@H]2NC(=O)c1onc2c1CCCC2
IC50 [2, 23]: 73 nM
IC50 [7, 24]: > 10000 nM

Compound: O=C(NC1CCCc2c1cnn2-c1ccccc1)c1noc2c1CCCC2 (racemic)
IC50 [2, 23]: 430 nM
IC50 [7, 24]: 7000 nM

Compound: Cc1ccc(F)c(-n2ncc3c2CCC[C@H]3NC(=O)c2onc3c2CCCC3)c1
IC50 [2, 23]: 200 nM
IC50 [7, 24]: 6700 nM

solubility kinetic at 4 h [1]: < 5 µM
half-life at 1 µM [3]: 54 min
Stability ([4]; microsomes, 1 h, 1 µM): Stable
Compound: O=C(N[C@@H]1CCCc2c1cnn2-c1ccccc1F)c1cc(C(F)(F)F)ccn1
IC50 [2, 23]: 110 nM
Activity [20]: Toxic
Activity (Homo sapiens [19]): inactive
IC50 [7, 24]: > 10000 nM

Compound: Cc1cccc(-n2ncc3c2CCCC3NC(=O)c2noc3c2CCCC3)c1 (racemic)
IC50 [2, 23]: 170 nM
IC50 [7, 24]: 8000 nM

Compound: Cc1cccc(-n2ncc3c2CCCC3NC(=O)c2noc3c2CCCC3)c1C (racemic)
IC50 [2, 23]: 23 nM
Activity [20]: Toxic
Activity [5]: Non-Toxic
Activity (Homo sapiens [19]): inactive
inhibition (Homo sapiens [6]): Active
IC50 [7, 24]: 7700 nM

inhibition [9]: inactive
IC50 [22]: 6500 nM
Compound: O=C(N[C@H]1CCCc2c1cnn2-c1ccccc1F)c1onc2c1CCCC2
IC50 [2]: Not Active
IC50 [7]: Not Active

Compound: O=C(NC1CCCc2c1cnn2-c1ccccc1F)c1ccccn1 (racemic)
IC50 [2, 23]: 5400 nM
IC50 [7, 24]: > 10000 nM

Compound: O=C(N[C@H]1CCCc2c1cnn2-c1ccccc1F)c1ccccn1
IC50 [2]: Not Active
IC50 [7]: Not Active

solubility kinetic at 4 h [1]: 110 µM (≈ 38.1 µg/mL)
half-life at 1 µM [3]: 10 min
half-life at 1 µM [4]: > 60 min
Compound: Cc1ccnc(C(=O)N[C@@H]2CCCc3c2cnn3-c2ccccc2C)c1
IC50 [2, 23]: 62 nM
Activity [20]: Toxic
Activity (Homo sapiens [19]): inactive
IC50 [7, 24]: > 10000 nM

half-life at 1 µM [3]: 1 min
half-life at 1 µM [4]: > 60 min
Compound: O=C(N[C@@H]1CCCc2c1cnn2-c1ccccc1F)c1ccccn1
IC50 [2, 23]: 930 nM
IC50 [7, 24]: > 10000 nM
